Reference: ChEMBL document CHEMBL4396917, “Synthesis and biological evaluation of novel benzylidene-succinimide derivatives as noncytotoxic antiangiogenic inhibitors with anticolorectal cancer activity in vivo” (Eur J Med Chem, 2019)
Activity calls are given as the source filed them. No cut-off for these calls is given here.

Tests used:
[1] = test system: HCT-116; assay: Cytotoxicity against human HCT116 cells assessed as reduction in cell growth after 72 hrs by MTT assay; format: cell-based; conditions: HCT-116, 72 h
[2] = test system: Chorioallantoic membrane; assay: Antiangiogenic activity in Leghorn chicken fertilized egg chorioallantoic membrane assessed as reduction in number of blood vessel formation at 20 nmol measured after 48 hrs by CAM assay relative to saline treated control; format: functional, tissue-based; conditions: Gallus gallus
Method in brief: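 Fertile Leghorn eggs incubated at 37.8°C, 40% humidity; window opened on day 7; compound, sunitinib or 0.9% NaCl mixed with DMSO applied on filter paper onto CAM; 48 h incubation, methanol fixation, photography; nascent vessels counted.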

[3] = test system: HT-29; assay: Cytotoxicity against human HT-29 cells assessed as reduction in cell growth after 72 hrs by MTT assay; format: cell-based; conditions: HT-29, 72 h
[4] = test system: HUVEC; assay: Antimigratory activity in HUVEC assessed as reduction in VEGF-induced cell migration at 2.5 uM measured after 6 hrs by wound healing assay relative to control; format: functional; conditions: Homo sapiens
Method in brief: (§1)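 Confluent HUVECs starved 12 h in M200 with 2% FBS, scratched with pipette tip; fresh M200 with 25 ng/mL VEGF plus vehicle, 2.5 μM sunitinib or compound (1, 2.5 μM); wound imaged at 0, 6, 12 and 24 h by inverted microscopy.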

[5] = test system: HUVEC; assay: Antimigratory activity in HUVEC assessed as reduction in VEGF-induced cell migration at 2.5 uM measured after 24 hrs by wound healing assay relative to control; format: functional; conditions: Homo sapiens; method in brief: as §1
[6] = test system: HUVEC; assay: Antiinvasive activity in HUVEC assessed as inhibition of VEGF-induced cell invasion at 1 uM after 6 hrs by crystal violet staining based transwell assay relative to control; format: functional; conditions: Homo sapiens
Method in brief: (§2)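 Transwell: 1×10⁴ HUVECs in serum-free M200 in top chamber with vehicle or compound; bottom chamber M200 with 10% FBS; 6 h at 37°C; cells on membrane underside fixed in 4% paraformaldehyde, stained 0.1% crystal violet, imaged and counted.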

[7] = test system: HUVEC; assay: Antiinvasive activity in HUVEC assessed as inhibition of VEGF-induced cell invasion at 10 uM after 6 hrs by crystal violet staining based transwell assay relative to control; format: functional; conditions: Homo sapiens; method in brief: as §2
[8] = test system: HUVEC; assay: Antiangiogenic activity in HUVEC assessed as inhibition of VEGF-induced capillary like tube formation preincubated with VEGF for 20 mins followed by compound addition measured after 6 hrs by matrigel based tube formation assay; format: functional, cell-based; conditions: Homo sapiens
Method in brief: (§3)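 Matrigel (100 μL) set 1 h at 37°C; 2×10⁴ HUVECs in M200 with 10% FBS added per well plus 10 ng/mL VEGF; compound added after 20 min; incubated 6 h at 37°C, then capillary-like structures photographed.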

[9] = test system: HUVEC; assay: Antiangiogenic activity in HUVEC assessed as inhibition of VEGF-induced capillary like tube formation at 1 uM preincubated with VEGF for 20 mins followed by compound addition measured after 6 hrs by matrigel based tube formation assay relative to control; format: functional; conditions: Homo sapiens; method in brief: as §3
[10] = test system: HUVEC; assay: Antiangiogenic activity in HUVEC assessed as inhibition of VEGF-induced capillary like tube formation at 2.5 uM preincubated with VEGF for 20 mins followed by compound addition measured after 6 hrs by matrigel based tube formation assay relative to control; format: functional; conditions: Homo sapiens; method in brief: as §3
[11] = test system: Aorta; assay: Inhibition of VEGF-induced capillary sprouting in Sprague-Dawley rat aortic ring treated for every 3 days for 7 days measured on day 7 by inverted microscopy; format: functional, tissue-based
Method in brief: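 Aortas from anesthetized Sprague-Dawley rats cut into 1-mm rings and embedded in Matrigel for 1 h at 37°C. Rings starved 1 day, then cultured in opti-MEM with 2.5% FBS and 30 ng/mL VEGF plus compound. Treatment renewed every 3 days for 7 days. Sprouting imaged on day 7 by inverted microscopy.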

[12] = Induction of apoptosis in VEGF-stimulated HUVEC assessed as viable cells at 5 uM after 24 hrs by Annexin V-FITC/propidium iodide staining based flow cytometric analysis (reference value: 69.6%); format: cell-based; conditions: human, read-out: Activity
Method in brief: (§4)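 HUVECs plated at 5×10^5 per well and treated 24 h with 1, 5, 10 or 20 μM. Detached and adherent cells were pooled, washed in ice-cold PBS and resuspended in fresh medium. 1×10^5 cells were stained with annexin-V-FITC in annexin-V buffer for 20 min in the dark, then PI (50 μg/mL) was added. Read-out by flow cytometry.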

[13] = test system: HUVEC; assay: Induction of apoptosis in VEGF-stimulated HUVEC assessed as early apoptotic cells at 5 uM after 24 hrs by Annexin V-FITC/propidium iodide staining based flow cytometric analysis (reference value: 7%); format: cell-based; conditions: human; method in brief: as §4
[14] = test system: HUVEC; assay: Induction of apoptosis in VEGF-stimulated HUVEC assessed as late apoptotic cells at 10 uM after 24 hrs by Annexin V-FITC/propidium iodide staining based flow cytometric analysis (reference value: 11.3%); format: cell-based; conditions: human; method in brief: as §4
[15] = test system: HUVEC; assay: Induction of apoptosis in VEGF-stimulated HUVEC assessed as necrotic cells at 10 uM after 24 hrs by Annexin V-FITC/propidium iodide staining based flow cytometric analysis (reference value: 12.1%); format: cell-based; conditions: human; method in brief: as §4
[16] = test system: HUVEC; assay: Induction of apoptosis in VEGF-stimulated HUVEC assessed as late apoptotic cells at 20 uM after 24 hrs by Annexin V-FITC/propidium iodide staining based flow cytometric analysis (reference value: 11.3%); format: cell-based; conditions: human; method in brief: as §4
[17] = test system: HUVEC; assay: Induction of apoptosis in VEGF-stimulated HUVEC assessed as PARP cleavage at 1 to 20 uM by Western blot analysis; format: cell-based; conditions: human
[18] = test system: HUVEC; assay: Induction of apoptosis in VEGF-stimulated HUVEC assessed as caspase-3 cleavage at 1 to 20 uM by Western blot analysis; format: cell-based; conditions: human
[19] = Induction of apoptosis in human HT-29 cells assessed as viable cells at 1 uM after 24 hrs by Annexin V-FITC/propidium iodide staining based flow cytometric analysis (reference value: 80.8%); format: cell-based; conditions: read-out: Activity
[20] = test system: HT-29; assay: Induction of apoptosis in human HT-29 cells assessed as early apoptotic cells at 5 uM after 24 hrs by Annexin V-FITC/propidium iodide staining based flow cytometric analysis (reference value: 1.9 to 5.3%); format: cell-based; conditions: ht-29, 24 h
[21] = test system: HT-29; assay: Induction of apoptosis in human HT-29 cells assessed as necrotic cells at 5 uM after 72 hrs by Annexin V-FITC/propidium iodide staining based flow cytometric analysis (reference value: 1.3%); format: cell-based; conditions: ht-29, 72 h
[22] = test system: HT-29; assay: Induction of apoptosis in human HT-29 cells assessed as PARP cleavage up to 20 uM after 24 to 72 hrs by Western blot analysis; format: cell-based
[23] = test system: HUVEC; assay: Inhibition of Akt/mTOR signalling in VEGF-induced HUVEC assessed as reduction in AKT phosphorylation at Ser473 residue at 1 to 20 uM pre-incubated for 1.5 hrs followed by VEGF stimulation and measured after 30 mins by Western blot analysis; format: cell-based; conditions: Homo sapiens
Method in brief: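 HUVECs were starved overnight, pretreated 1.5 h with 1, 5, 10 or 20 μM, then stimulated with VEGF (50 ng/mL) for 30 min. Lysates were equalized by Bradford assay, about 20 μg protein was resolved on gradient SDS-PAGE and immunoblotted with phospho-specific antibodies. Detection by HRP secondary antibodies and ECL.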

## COc1ccc(NC(=O)c2cccc(/C=C3\CC(=O)N(c4ccc(C)cc4)C3=O)c2)cc1
[1]
  IC50: > 100 µM
[2]
  inhibition: 96.4%
[3]
  IC50: > 100 µM
[4]
  inhibition at 2.5 µM: 30%
[5]
  inhibition at 2.5 µM: 60%
[6]
  inhibition at 1 µM: 20%
[7]
  inhibition at 10 µM: 50%
[8]
  inhibition: Dose-dependent effect
[9]
  inhibition at 1 µM: 30%
[10]
  inhibition at 2.5 µM: 73%
[11]
  inhibition: Dose-dependent effect
[12]
  viability at 24 h, 5 µM: 75.4%
[13]
  Activity: 10.1%
[14]
  Activity: 11.7%
[15]
  Activity: 5.4%
[16]
  Activity: 10.1%
[17]
  Activity: Non-Toxic
[18]
  Activity: Non-Toxic
[19]
  viability at 24 h, 1 µM: 79.9%
[20]
  Activity: 1.2 to 5.4%
[21]
  Activity: 0.8%
[22]
  Activity: Non-Toxic
[23]
  inhibition: Active
